# From ChEMBL document CHEMBL4020824, “Discovery of Potent and Orally Bioavailable Dihydropyrazole GPR40 Agonists” (J Med Chem, 2018)
# pIC50: −log10 of the molar value. Activity calls are given as the source filed them. The rule behind the calls is not given here.
# Columns and labels:
# [1] = Tmax in C57BL6 mouse at 1 mg/kg, po administered as single dose measured up to 24 hrs post dose by LC-MS/MS analysis; assay type: ADME, organism-based; conditions: in vivo
# [2] = Volume of distribution at steady state in cynomolgus monkey at 0.5 mg/kg, iv administered as single dose measured up to 24 hrs post dose by LC-MS/MS analysis; assay type: ADME, organism-based, Macaca fascicularis; conditions: in vivo, read-out: Vdss
# [3] = target: Voltage-gated inwardly rectifying potassium channel KCNH2 (Homo sapiens, UniProt Q12809); test: Inhibition of human ERG (unknown origin) at <10 uM
# Sequence of Voltage-gated inwardly rectifying potassium channel KCNH2 (Q12809 whole entry): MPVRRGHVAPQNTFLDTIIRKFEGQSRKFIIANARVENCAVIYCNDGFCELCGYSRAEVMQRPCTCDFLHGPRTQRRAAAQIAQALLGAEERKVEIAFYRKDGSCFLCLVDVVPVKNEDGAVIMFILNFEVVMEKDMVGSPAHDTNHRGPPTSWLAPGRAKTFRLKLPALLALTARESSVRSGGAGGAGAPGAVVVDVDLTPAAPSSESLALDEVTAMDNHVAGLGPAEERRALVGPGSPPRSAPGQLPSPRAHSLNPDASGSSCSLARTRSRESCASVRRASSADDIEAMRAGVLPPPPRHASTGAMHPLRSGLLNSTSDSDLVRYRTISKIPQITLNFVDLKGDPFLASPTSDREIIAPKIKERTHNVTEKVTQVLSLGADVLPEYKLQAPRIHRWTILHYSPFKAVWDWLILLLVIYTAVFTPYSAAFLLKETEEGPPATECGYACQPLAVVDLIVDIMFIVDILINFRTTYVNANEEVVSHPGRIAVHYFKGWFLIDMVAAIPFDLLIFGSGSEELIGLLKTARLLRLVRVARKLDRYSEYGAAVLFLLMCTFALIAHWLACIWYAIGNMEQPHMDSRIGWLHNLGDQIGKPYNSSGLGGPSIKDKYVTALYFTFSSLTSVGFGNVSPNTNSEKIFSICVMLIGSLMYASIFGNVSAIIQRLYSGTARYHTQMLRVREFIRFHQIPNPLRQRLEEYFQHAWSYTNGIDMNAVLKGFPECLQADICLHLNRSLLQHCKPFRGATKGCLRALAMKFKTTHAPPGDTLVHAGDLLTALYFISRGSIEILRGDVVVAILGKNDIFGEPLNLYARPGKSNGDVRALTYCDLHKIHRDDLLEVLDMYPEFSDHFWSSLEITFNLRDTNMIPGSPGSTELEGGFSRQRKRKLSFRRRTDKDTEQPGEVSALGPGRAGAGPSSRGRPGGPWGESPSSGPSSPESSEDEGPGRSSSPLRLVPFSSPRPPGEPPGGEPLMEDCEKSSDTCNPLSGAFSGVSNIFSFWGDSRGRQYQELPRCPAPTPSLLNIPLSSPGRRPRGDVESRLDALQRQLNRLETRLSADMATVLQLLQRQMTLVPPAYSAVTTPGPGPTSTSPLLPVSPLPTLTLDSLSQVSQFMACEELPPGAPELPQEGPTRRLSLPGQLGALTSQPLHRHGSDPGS
# [4] = Tmax in cynomolgus monkey at 1 mg/kg, po administered as single dose measured up to 24 hrs post dose by LC-MS/MS analysis; assay type: ADME, organism-based, Macaca fascicularis; conditions: in vivo
# [5] = Volume of distribution at steady state in CD1 mouse at 1 mg/kg, iv via bolus dose or 1 mg/kg, po administered as single dose measured up to 24 hrs post dose by LC-MS/MS analysis; assay type: ADME, organism-based; conditions: in vivo, read-out: Vdss
# [6] = Oral bioavailability in Sprague-Dawley rat at 3 mg/kg administered via gavage as single dose measured up to 24 hrs post dose by LC-MS/MS analysis; assay type: ADME, organism-based; conditions: in vivo
# [7] = Half life in cynomolgus monkey at 0.5 mg/kg, iv administered as single dose measured up to 24 hrs post dose by LC-MS/MS analysis; assay type: ADME, organism-based, Macaca fascicularis; conditions: in vivo
# [8] = Cmax in Beagle dog at 1 mg/kg, po administered as single dose measured up to 24 hrs post dose by LC-MS/MS analysis; assay type: ADME, organism-based, Canis lupus familiaris; parameters: dose 1 mg/kg, route oral; conditions: in vivo
# Mus musculus [9] = test: Antidiabetic activity in C57BL/6J mouse assessed as glucose lowering effect at 0.1 mg/kg, po administered 1 hr prior to glucose challenge measured after 120 mins by IPGTT; assay type: functional, organism-based
# [10] = Half life in rat liver microsomes at 1 to 3 uM incubated for 20 mins in presence NADPH measured up to 90 mins by LC/MS/MS analysis; assay type: ADME, microsome; conditions: liver microsomes
# [11] = Stability in human liver microsomes assessed as parent compound remaining at 1 to 3 uM incubated for 20 mins in presence NADPH measured up to 90 mins by LC/MS/MS analysis; assay type: ADME, microsome; conditions: liver microsomes, read-out: Stability
# Method in brief: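 Human or rat liver microsomal incubations. The read-outs were % parent remaining, % D-ring dealkylation metabolites, % GSH adducts, and half-life (min). The metabolites followed were CYP450-mediated oxidative de-alkylation products (phenols) and GSH conjugates.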
# [12] = target: T1, Amine oxidase [flavin-containing] B (Homo sapiens, UniProt P27338); test: Inhibition of MAO-B (unknown origin)
# T1 sequence (P27338 whole entry): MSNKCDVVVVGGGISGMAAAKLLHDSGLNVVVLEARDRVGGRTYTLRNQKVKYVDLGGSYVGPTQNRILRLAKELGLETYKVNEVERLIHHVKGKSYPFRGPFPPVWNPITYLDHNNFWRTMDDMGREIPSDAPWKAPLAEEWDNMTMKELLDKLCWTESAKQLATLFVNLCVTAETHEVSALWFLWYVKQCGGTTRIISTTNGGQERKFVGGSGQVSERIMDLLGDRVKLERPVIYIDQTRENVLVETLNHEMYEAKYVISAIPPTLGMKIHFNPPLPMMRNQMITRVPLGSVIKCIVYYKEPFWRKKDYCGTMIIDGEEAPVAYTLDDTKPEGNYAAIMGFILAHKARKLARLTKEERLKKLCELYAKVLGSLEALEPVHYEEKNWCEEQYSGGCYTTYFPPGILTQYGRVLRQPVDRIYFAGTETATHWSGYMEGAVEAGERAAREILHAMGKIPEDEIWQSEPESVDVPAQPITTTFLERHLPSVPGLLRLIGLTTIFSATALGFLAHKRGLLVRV
# Mus musculus [13] = test: Antidiabetic activity in C57BL/6J mouse assessed as reduction in plasma glucose excursion at 3 mg/kg, po administered 1 hr prior to glucose challenge measured after 120 mins in presence of DPP4 inhibitor BMS-538305 by OGTT assay; assay type: functional, organism-based
# [14] = Oral bioavailability in Beagle dog at 1 mg/kg administered via gavage as single dose measured up to 24 hrs post dose by LC-MS/MS analysis; assay type: ADME, organism-based, Canis lupus familiaris; conditions: in vivo
# [15] = Half life in human liver microsomes at 1 to 3 uM incubated for 20 mins in presence NADPH measured up to 90 mins by LC/MS/MS analysis; assay type: ADME, microsome; conditions: liver microsomes
# [16] = Half life in CD1 mouse at 1 mg/kg, iv administered as bolus dose or 1 mg/kg, po administered as single dose measured up to 24 hrs post dose by LC-MS/MS analysis; assay type: ADME, organism-based; conditions: in vivo
# [17] = Volume of distribution at steady state in Sprague-Dawley rat at 1 mg/kg, iv administered as single dose measured up to 24 hrs post dose by LC-MS/MS analysis; assay type: ADME, organism-based; conditions: in vivo, read-out: Vdss
# Mus musculus [18] = test: Antidiabetic activity in C57BL/6J mouse assessed as increase in plasma insulin levels at 3 mg/kg, po administered 1 hr prior to glucose challenge measured after 120 mins during OGTT by ELISA; assay type: functional, organism-based
# Mus musculus [19] = test: Antidiabetic activity in po dosed C57BL/6J mouse assessed as reduction of plasma glucose excursion administered 1 hr prior to glucose challenge measured after 120 mins by IPGTT; assay type: functional, organism-based
# [20] = Volume of distribution at steady state in Beagle dog at 0.5 mg/kg, iv administered as single dose measured up to 24 hrs post dose by LC-MS/MS analysis; assay type: ADME, organism-based, Canis lupus familiaris; conditions: in vivo, read-out: Vdss
# [21] = Clearance in Sprague-Dawley rat at 1 mg/kg, iv administered as single dose measured up to 24 hrs post dose by LC-MS/MS analysis; assay type: ADME, organism-based; conditions: in vivo
# Mus musculus [22] = test: Antidiabetic activity in C57BL/6J mouse assessed as reduction in plasma glucose excursion at 3 mg/kg, po administered 1 hr prior to glucose challenge measured after 120 mins by OGTT assay; assay type: functional, organism-based
# [23] = Cmax in C57BL6 mouse at 1 mg/kg, po administered as single dose measured up to 24 hrs post dose by LC-MS/MS analysis; assay type: ADME, organism-based; parameters: dose 1 mg/kg, route oral; conditions: in vivo
# [24] = Tmax in Beagle dog at 1 mg/kg, po administered as single dose measured up to 24 hrs post dose by LC-MS/MS analysis; assay type: ADME, organism-based, Canis lupus familiaris; conditions: in vivo
# Mus musculus [25] = test: Antidiabetic activity in C57BL/6J mouse assessed as effect on active GLP-1 levels at 3 mg/kg, po administered 1 hr prior to glucose challenge measured after 120 mins during OGTT assay by ELISA; assay type: functional, organism-based
# [26] = Half life in Beagle dog at 0.5 mg/kg, iv administered as single dose measured up to 24 hrs post dose by LC-MS/MS analysis; assay type: ADME, organism-based, Canis lupus familiaris; conditions: in vivo
# [27] = Oral bioavailability in cynomolgus monkey at 1 mg/kg administered via gavage as single dose measured up to 24 hrs post dose by LC-MS/MS analysis; assay type: ADME, organism-based, Macaca fascicularis; conditions: in vivo
# [28] = Tmax in Sprague-Dawley rat at 3 mg/kg, po administered as single dose measured up to 24 hrs post dose by LC-MS/MS analysis; assay type: ADME, organism-based; conditions: in vivo
# [29] = Clearance in CD1 mouse at 1 mg/kg, iv administered as bolus dose or 1 mg/kg, po administered as single dose measured up to 24 hrs post dose by LC-MS/MS analysis; assay type: ADME, organism-based; conditions: in vivo
smiles,measurement,setting,value
COc1cc(N2CC[C@@H](Oc3ccc(N4N=C(C(F)(F)F)[C@@H](C)[C@@H]4CC(=O)O)cc3)[C@H](C)C2)c(Cl)cn1,Tmax,[1],1 h
same,Vd,[2],0.7 L/kg
same,inhibition (INH),[3],Not Active
same,Tmax,[4],5 h
same,Vd,[5],0.4 L/kg
same,bioavailability,[6],47%
same,half-life,[7],13 h
same,Cmax,[8],1.2 µM
same,Activity,Mus musculus [9],Active
same,half-life,[10],1.35 h
same,"remaining at 20 min, up to 3 µM",[11],89%
same,pIC50,[12],5.22
same,Activity,Mus musculus [13],Active
same,bioavailability,[14],62%
same,half-life,[15],1.7 h
same,half-life,[16],3.1 h
same,Vd,[17],0.3 L/kg
same,Activity,Mus musculus [18],Active
same,Activity,Mus musculus [19],Dose-dependent effect
same,Vd,[20],0.6 L/kg
same,clearance,[21],3.4 mL/min/kg
same,Activity,Mus musculus [22],Active
same,Cmax,[23],6 µM
same,Tmax,[24],0.8 h
same,Activity,Mus musculus [25],inactive
same,half-life,[26],5.2 h
same,bioavailability,[27],61%
same,Tmax,[28],1.3 h
same,clearance,[29],2 mL/min/kg
